What was measured:
A2780 = experiment: Antiproliferative effect of compound on A2780/DX cell line; assay type: functional, cell-based; details: Homo sapiens
In short: (§1)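 Human tumor cell lines exposed to drug for 72 h. Growth was measured by cell counting. IC50, the concentration giving 50% inhibition of cell growth, was read from dose–response curves.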

A-431 = experiment: Antiproliferative effect of compound on A431 cell line expressing mutant p53; assay type: functional, cell-based; details: Homo sapiens; in short: as §1
DU-145 [1] = experiment: Antiproliferative effect of compound on DU145 cell line expressing mutant p53; assay type: functional, cell-based; details: Homo sapiens; in short: as §1
GBM = experiment: Antiproliferative effect of compound on GBM cell line expressing mutant p53; assay type: functional, cell-based; details: Homo sapiens; in short: as §1
NCI-H460 = experiment: Antiproliferative effect of compound on H460 cell line expressing wild-type p53; assay type: functional, cell-based; details: Homo sapiens; in short: as §1
HCT-116 = experiment: Antiproliferative effect of compound on HCT116 cell line expressing wild-type p53; assay type: functional, cell-based; details: Homo sapiens; in short: as §1
DU-145 [2] = experiment: (§2) Apoptosis was determined my morphological analysis of propidium-iodide-stained cells following 48 hr exposure to IC80 (0.5 uM), value expressed as percentage of apoptotic cells versus total cell number; assay type: functional, Homo sapiens
IGROV-1 [3] = experiment: as §2; assay type: functional, Homo sapiens
DU-145 [4] = experiment: (§3) Apoptosis was determined my morphological analysis of propidium-iodide-stained cells following 72 hr exposure to IC80 (0.5 uM), value expressed as percentage of apoptotic cells versus total cell number; assay type: functional, Homo sapiens
IGROV-1 [5] = experiment: as §3; assay type: functional, Homo sapiens
IGROV-1 [6] = experiment: Antiproliferative effect of compound on IGROV-1 cell line expressing wild-type p53; assay type: functional, cell-based; details: Homo sapiens; in short: as §1
DU-145 [7] = experiment: (§4) Apoptosis was determined my morphological analysis of propidium-iodide-stained cells following 24 hr exposure to IC80 (0.5 uM), value expressed as percentage of apoptotic cells versus total cell number; assay type: functional, Homo sapiens
IGROV-1 [8] = experiment: as §4; assay type: functional, Homo sapiens
LNCaP = experiment: Antiproliferative effect of compound on LNcaP cell line expressing wild-type p53; assay type: functional, cell-based; details: Homo sapiens; in short: as §1
Me665/2/21 = experiment: Antiproliferative effect of compound on Me665/2/21 cell line expressing mutant p53; assay type: functional, cell-based; details: Homo sapiens; in short: as §1
PC-3 = experiment: Antiproliferative effect of compound on PC3 cell line; assay type: functional, cell-based; details: Homo sapiens; in short: as §1
SAOS-2 = experiment: Antiproliferative effect of compound on SAOS cell line; assay type: functional, cell-based; details: Homo sapiens; in short: as §1
U2OS = experiment: Antiproliferative effect of compound on U2OS cell line expressing wild-type p53; assay type: functional, cell-based; details: Homo sapiens; in short: as §1
LoVo = experiment: Antiproliferative effect of compound on LoVo cell line expressing wild-type p53; assay type: functional, cell-based; details: Homo sapiens; in short: as §1

| Compound | IC50 (A2780) [µM] | IC50 (A-431) [µM] | IC50 (DU-145 [1]) [µM] | IC50 (GBM) [µM] | IC50 (NCI-H460) [µM] | IC50 (HCT-116) [µM] | Apoptosis (DU-145 [2]) [%] | Apoptosis (IGROV-1 [3]) [%] | Apoptosis (DU-145 [4]) [%] | Apoptosis (IGROV-1 [5]) [%] | IC50 (IGROV-1 [6]) [µM] | Apoptosis (DU-145 [7]) [%] | Apoptosis (IGROV-1 [8]) [%] | IC50 (LNCaP) [µM] | IC50 (Me665/2/21) [µM] | IC50 (PC-3) [µM] | IC50 (SAOS-2) [µM] | IC50 (U2OS) [µM] | IC50 (LoVo) [µM] |
| --- | --- | --- | --- | --- | --- | --- | --- | --- | --- | --- | --- | --- | --- | --- | --- | --- | --- | --- | --- |
| O=C(O)/C=C/c1ccc(-c2ccc(O)c(C34CC5CC(CC(C5)C3)C4)c2)cc1 [ADAROTENE] | 0.1 | 0.25 | 0.1 | 0.18 | 0.19 | 0.32 | 44 | 46 | 50 | 44 | 0.23 | 24 | 42 | 0.12 | 0.25 | 0.21 | 0.25 | 0.26 | 0.15 |
| O=C(O)c1ccc2cc(-c3ccc(O)c(C45CC6CC(CC(C6)C4)C5)c3)ccc2c1 [O-DEMETHYLATED ADAPALENE] | – | 0.51 | 0.28 | 0.55 | 0.43 | 0.68 | 33 | 15 | 30 | 38 | 0.35 | 16 | 22 | 0.32 | 0.42 | 0.43 | 0.67 | 0.44 | 0.49 |

Source: ChEMBL document CHEMBL1136723, “A novel atypical retinoid endowed with proapoptotic and antitumor activity” (J Med Chem, 2003)
